Data: ChEMBL document CHEMBL1221317, “S-benzylisothiourea derivatives as small-molecule inhibitors of indoleamine-2,3-dioxygenase” (Bioorg Med Chem Lett, 2010)
The source made the active and inactive calls. The rule behind the calls is not given here.

What was measured:
[1] = target: T1, Indoleamine 2,3-dioxygenase 1 (Homo sapiens, UniProt P14902); experiment: Inhibition of indoleamine-2,3-dioxygenase
Procedure, shortened: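 Recombinant IDO, in 50 mM potassium phosphate buffer (pH 6.5) with 20 mM neutralized ascorbic acid, catalase, methylene blue and L-Trp. Incubated at 37 °C for 60 min, then stopped with 30% (w/v) trichloroacetic acid and heated at 50 °C for 15 min. After centrifugation, the supernatant was mixed with 2% (w/v) p-dimethylaminobenzaldehyde in acetic acid to detect kynurenine colorimetrically.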
Target sequence in this assay (P14902 whole entry): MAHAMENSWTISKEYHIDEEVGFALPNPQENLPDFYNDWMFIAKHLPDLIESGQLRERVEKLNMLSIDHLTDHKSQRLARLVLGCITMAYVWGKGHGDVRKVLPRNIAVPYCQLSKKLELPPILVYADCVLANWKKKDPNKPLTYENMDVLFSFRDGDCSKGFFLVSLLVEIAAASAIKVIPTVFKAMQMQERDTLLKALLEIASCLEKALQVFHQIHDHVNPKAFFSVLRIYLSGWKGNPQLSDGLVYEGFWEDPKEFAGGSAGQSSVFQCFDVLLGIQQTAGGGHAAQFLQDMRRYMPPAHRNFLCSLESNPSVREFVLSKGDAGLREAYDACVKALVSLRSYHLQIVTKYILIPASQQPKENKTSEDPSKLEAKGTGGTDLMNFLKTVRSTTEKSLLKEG

[2] = target: T1, Indoleamine 2,3-dioxygenase 1; experiment: Inhibition of indoleamine-2,3-dioxygenase in human A431 cells assessed as inhibition of IFN-gamma-stimulated kynurenine production; type: cell-based, A-431
Procedure, shortened: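 A431 cells (2.0 × 10⁵ cells/mL) were seeded and grown overnight. Serial DMSO dilutions of compound were added and incubated for 24 h more. Then 7% (v/v) aqueous trichloroacetic acid and 2% (w/v) p-dimethylaminobenzaldehyde in acetic acid (2:5) were added, and the kynurenine-derived yellow colour was read at 460 nm.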
Target sequence in this assay (P14902 whole entry): as above

[3] = target: T1, Indoleamine 2,3-dioxygenase 1; experiment: Inhibition of indoleamine-2,3-dioxygenase in human A431 cells assessed as inhibition of IFN-gamma-stimulated kynurenine production at 10 uM; type: cell-based; settings: A-431
Procedure, shortened: (§1)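 A431 cells were precultured for 24 h, given fresh medium, and treated with compound with or without IFN-γ (5 ng/ml). Culture media and cell extracts were then collected. IDO and α-tubulin in the lysates were detected by western blot, and kynurenine concentration was measured in the culture medium.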
Target sequence in this assay (P14902 whole entry, looked up): as the sequence (P14902 whole entry) above

[4] = tested on: A-431; experiment: Inhibition of indoleamine-2,3-dioxygenase expression in human A431 cells at 10 uM; type: functional, cell-based; procedure, shortened: as §1

Structure (SMILES)	IC50 [1] [µM]	IC50 [2] [µM]	inhibition [3]	inhibition [4]
Fc1ccc(CS)cc1	1.8	1.9		
SCc1ccc(Cl)cc1Cl	3.5	4.6		
NCCc1ccc(Cl)cc1	> 100	> 20		
CC(C)(C)c1ccc(CSC(=N)N)cc1	> 100	> 20		
N=C(N)SCc1ccc([N+](=O)[O-])cc1	11	2.2		
O=S(=O)(O)c1ccc(Cl)cc1	> 100	> 20		
SCc1ccc(Cl)c(Cl)c1	0.1	1.1		
N=C(N)SCc1ccccc1Cl	10	4.8		
COc1ccc(CS)cc1	1.4	9.4		
N=C(N)SCc1ccc(Cl)cc1	2.2	0.6	Active	inactive
NC(=S)Nc1ccc(Cl)cc1	> 100	> 20		
SCc1ccccc1 [BENZENEMETHANETHIOL]	1.7	13		
Sc1ccc(Cl)cc1	1.9	> 20		
NCc1ccc(Cl)cc1	> 100	> 20		
N=C(N)SCc1ccc(C(=O)O)cc1	> 100	> 20		
CCc1ccc(CSC(=N)N)cc1	16	2.5		
Cc1ccc(CS)cc1	1.3	6.5		
SCc1ccc(Cl)cc1	3.2	1.1		
OCc1ccc(Cl)cc1	> 100	> 20		
COc1ccc(CSC(=N)N)cc1	52	10		
C/N=C(\NC)SCc1ccc(Cl)cc1	21	> 20		

Structure (SMILES)	IC50 [1] [µM]	IC50 [2] [µM]	inhibition [3]	inhibition [4]
CSC(=N)NCCc1ccc(Cl)cc1	> 100	> 20		
Cc1ccc(CSC(=N)N)cc1	30	6.8		
CC(C)c1ccc(CSC(=N)N)cc1	> 100	> 20		
O=S(O)c1ccc(Cl)cc1	> 100	> 20		
N=C(N)SCc1cccc(Cl)c1	4.6	1.4		
N=C(N)SCc1ccc(C(=O)c2ccccc2)cc1	> 100	> 20		
N=C(N)SCc1ccc(Cl)cc1Cl	0.4	1.1		
CSC(=N)Nc1ccc(Cl)cc1	> 100	> 20		
N=C(N)SCCc1ccc(Cl)cc1	57	> 20		
NC(=O)NCc1ccc(Cl)cc1	> 100	> 20		
N=C(N)SCc1ccc(C(F)(F)F)cc1	2.6	1.2		
N=C(N)SCc1ccc(F)cc1	13	2		
SCc1ccccc1Cl	1.2	15		
N=C(N)SCc1ccc(Cl)c(Cl)c1	17	7.3		
N=C(N)SCCc1ccccc1Cl	> 100	> 20		
CS(=O)(=O)c1ccc(CSC(=N)N)cc1	> 100	> 10		
N=C(N)SCc1ccc(Br)cc1	1.3	0.8		
N=C(N)SCc1ccccc1	61	> 10		
NC(=S)NCCc1ccc(Cl)cc1	100	> 20		
N=C(N)SCCc1cccc(Cl)c1	> 100	> 20		
N#Cc1ccc(CSC(=N)N)cc1	19	2.6		
